High-throughput results from PubChem.
Compounds with a hit are over-represented: about 5% of the library has one in this group of screens.
Beta cell apopt = blocks beta cell apoptosis; INS-1E cytokine-induced death, ATP luminescence, 48 h; percent of positive-control rescue, neutral wells zero; protection from apoptosis, % (test concentration not listed); hit rate 0.8% among 300,000;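 active means Every replicate reaches about 75%, or at least half do and their mean reaches it too, limit read from the data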;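 further: 0% = cytokine-treated negative control wells and 100% = positive control rescue; higher means more ATP so stronger rescue from cytokine killing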
UPR CHOP act = activators of apoptotic arm of unfolded protein response (CHOP) | hit rate 0.34% among 330,000 | activation, % at 10 µM | CHO-CHOP luciferase reporter, UPR activation, luminescence; percent of tunicamycin response over DMSO baseline;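 active means at 10 µM dose, activation of 40% or more, normalized to positive control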;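 further: 100% = tunicamycin at 10 µg/mL and 0% = DMSO alone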
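System: CHO-CHOP luciferase reporter cell line | Buffer or medium: F12 medium containing 10% fetal bovine serum | Doses: One dose, 10 µM in 0.5% DMSO | Times: 6 h compound exposure at 37 °C after overnight seeding | Signal: Luciferase luminescence | Read-out: % activation vs tunicamycin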
Mdm2-MdmX inh = inhibitors of human Mdm2/MdmX interaction; O15151+Q00987; SaOS-2 split-luciferase Mdm2/MdmX complementation, luminescence; inhibition, % at 8 µM; hit rate 3% among 330,000;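 active means inhibition of at least 50% at 8 µM in the primary screen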
Target sequence (O15151 whole entry, looked up): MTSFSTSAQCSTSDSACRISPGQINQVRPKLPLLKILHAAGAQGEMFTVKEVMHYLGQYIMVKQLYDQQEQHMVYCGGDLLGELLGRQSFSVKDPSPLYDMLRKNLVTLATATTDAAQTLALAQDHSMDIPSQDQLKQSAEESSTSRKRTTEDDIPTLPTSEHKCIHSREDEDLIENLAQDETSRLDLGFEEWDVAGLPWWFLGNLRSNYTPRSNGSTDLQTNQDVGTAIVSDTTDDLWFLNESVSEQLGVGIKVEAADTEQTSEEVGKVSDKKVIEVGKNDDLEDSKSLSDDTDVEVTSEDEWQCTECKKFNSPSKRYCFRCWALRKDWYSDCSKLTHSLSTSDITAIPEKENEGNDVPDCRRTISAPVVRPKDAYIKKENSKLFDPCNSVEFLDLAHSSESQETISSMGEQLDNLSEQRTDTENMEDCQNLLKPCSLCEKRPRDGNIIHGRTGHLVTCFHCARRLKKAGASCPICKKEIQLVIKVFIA
Target sequence (Q00987 whole entry, looked up): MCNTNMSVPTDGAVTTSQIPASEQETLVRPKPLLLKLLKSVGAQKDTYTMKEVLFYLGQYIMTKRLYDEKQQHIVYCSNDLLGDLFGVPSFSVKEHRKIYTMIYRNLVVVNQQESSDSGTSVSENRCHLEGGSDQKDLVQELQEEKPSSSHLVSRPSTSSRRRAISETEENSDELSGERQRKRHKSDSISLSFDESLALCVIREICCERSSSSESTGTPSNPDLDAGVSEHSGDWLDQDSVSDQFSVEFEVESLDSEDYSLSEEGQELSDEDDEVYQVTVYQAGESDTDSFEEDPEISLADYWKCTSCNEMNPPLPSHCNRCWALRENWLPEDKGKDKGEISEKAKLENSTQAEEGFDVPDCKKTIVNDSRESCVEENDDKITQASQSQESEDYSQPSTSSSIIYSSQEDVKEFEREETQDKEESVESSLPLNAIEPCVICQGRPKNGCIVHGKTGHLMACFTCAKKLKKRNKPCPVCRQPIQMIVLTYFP
T cruzi repl = T. cruzi replication inhibition | T. cruzi beta-gal in NIH3T3, luminescence, 90 h | AID 1885 | hit rate 1.4% among 300,000 | inhibition, % (concentration not given with the values);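 active means mean inhibition across valid replicates above about 55%, limit read from the data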;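 further: signal also drops with host cell toxicity which is not excluded here; 0% = plate median of DMSO wells and 100% = zero luminescence signal; higher percent means less beta-gal luminescence so fewer parasites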
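Material: NIH/3T3 host cells with β-galactosidase reporter T. cruzi; Input: 5,000 host fibroblasts per well; Medium: DMEM, 2% fetal bovine serum; Compound: 50 nL DMSO compound solution per well; Schedule: 3 h host attachment, then at least 90 h co-culture; Detection: luminescent β-galactosidase signal after 60 min lysis.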
CSC inhib = blocks cancer stem cells | inhibition, % at 7.5 µM | cancer stem cell-like cells viability, luminescence | hit rate 1.1% among 300,000; in the data active means inhibition above about 75%; tested in HMLE shEcad cells
XBP1 UPR activ = activators of adaptive arm of unfolded protein response (XBP1). CHO-XBP1 luciferase reporter, IRE1-XBP1 UPR activation, luminescence; percent of tunicamycin response, DMSO as zero. activation, % at 20 µM. hit rate 0.33% among 330,000;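 active means versus positive control, 20 µM dose yields 30% or more activation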;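 further: 100% = tunicamycin at 10 µg/mL and 0% = DMSO only wells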
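Material: CHO-XBP1 cells stably carrying IRE1-XBP1-driven luciferase reporter / Amount: 1000 cells per well / Compound: 20 µM, 1% DMSO / Times: 6 h treatment, 37 °C / Detection: luciferase luminescence / Measure: % activation of reporter signal versus tunicamycin and DMSO controls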
Mdm2 MdmX conf = confirmation of human Mdm2/MdmX interaction inhibitors | Mdm2-MdmX binding, luminescent assay | shares compounds with Mdm2-MdmX inh | hit rate 55% among 10,000 | inhibition, % at 8 µM; in the data active means inhibition above about 40%
FLuc counter = counter-screen for Mdm2/MdmX inhibitors: full-length luciferase; inhibition, % at 8 µM; SaOS-2 full-length luciferase counterscreen, luminescence; hit rate 77% among 6,200; shares compounds with Mdm2-MdmX inh;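 active means mean inhibition at 8 µM reaching about 37%, which flags the compound as non-specific, limit read from the data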;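 further: p53-null SaOS-2 cells with luciferase driven by a doxycycline-inducible promoter; compound on cells about two nights before reading with doxycycline added after day one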
An asterisk follows results filed as active; . = no result shown.

SMILES	Beta cell apopt	UPR CHOP act	Mdm2-MdmX inh	T cruzi repl	CSC inhib	XBP1 UPR activ	Mdm2 MdmX conf	FLuc counter
CC(C)(C)NC(=O)CC1C[C@H](C(=O)N2CCCCC2)[C@@]2(CCc3ccccc3)c3[nH]c4ccccc4c3CCN2C1=O (stereo partly drawn)	-7	7	62*	.	2	3	50*	70*
O=C(/C=C/c1ccc2c(c1)S(=O)(=O)N(Cc1ccccc1)[C@H]2CC(=O)N1CCOCC1)N1CCOCC1	-2	-1	-3	.	3	-4	.	.
C=C1CN(Cc2ccccc2)S(=O)(=O)c2ccccc21	.	0	22	-14	-8	4	.	.
CCCCc1ccc(NC(=O)C(=O)NCCN2CCN(Cc3ccc([N+](=O)[O-])cc3)CC2)cc1	52	4	67*	6	-10	6	36	.
COc1ccc(NS(=O)(=O)c2cc(NC(=O)c3ccc(=O)[nH]n3)ccc2C)cc1	6	-1	52*	.	.	-1	46*	65*
Cn1nnnc1SCSc1nnnn1C	-3	-1	2	-16	-1	1	.	.
Cc1cc(NC(=O)CSc2nc3cc(Cl)ccc3o2)no1	-3	2	35	-20	.	0	.	.
COCCN1Cc2cccc(C(=O)Nc3cccc(-c4nc5ccccc5[nH]4)c3)c2C1=O	39	2	55*	35	55	13	51*	90*
O=C(Nc1nnc2n1CCS2)c1ccc(Br)o1	-1	0	-7	-17	-9	-3	.	.
CCN(CC)S(=O)(=O)c1cc(C(=O)Nc2cccnc2)ccc1Cl	-3	-2	20	-2	-8	0	.	.
COc1ccccc1CN(C)C(=O)c1cc(-c2cccs2)nc2ccccc12	1	2	61*	-8	59	0	39	57*
CN=Cc1sc2ccccc2c1O	1	1	3	-5	-10	2	.	.
CC1CCN(CCOCCOc2ccc(Br)cc2Cl)CC1	-7	-2	52*	46	.	-1	20	.
O=C(NCCc1ccccc1)C1CCN(C(=O)c2ccc([N+](=O)[O-])cc2)CC1	4	1	13	1	-3	-2	.	.
CC(C)n1nc(C(=O)Nc2nc3ccc(S(C)(=O)=O)cc3s2)c2ccccc2c1=O	8	5	91*	-12	-7	11	57*	82*
CCOc1ccc(Br)cc1C1C(C(=O)OC)=C(N)Oc2cc(N(C)C)ccc21 (stereo not drawn)	2	-1	80*	69*	56	0	55*	55*
CN1CCN(c2cc(N3CCN(C(=O)c4ccco4)CC3)c3c4c(onc24)-c2ccccc2C3=O)CC1	6	33	100*	31	14	25	74*	24
O=C(CCCC(=O)Nc1ccccc1Br)N/N=C/c1c(F)cccc1Cl	-8	1	-13	-4	.	4	.	.
COc1ccc(OCc2cc(C(=O)NC(C)Cc3cnccn3)no2)c(Cl)c1 (stereo not drawn)	0	9	-88	1	-6	0	.	.
CN1CCC(N(C)S(=O)(=O)c2ccc(NC(=O)Cc3ccc(F)cc3)cc2)CC1	.	0	16	.	.	-2	.	.
Cc1ccc(NC(=O)COc2ccc(/C=N/NC(=O)CSCc3ccccc3)cc2)cc1	-17	4	-3	-1	27	1	.	.
COC(=O)c1cc(S(=O)(=O)N2CCN(Cc3ccccc3)CC2)c[nH]1	-8	0	16	-6	9	-4	.	.
CC(=O)c1ccc(Nc2cc(C)nc3ccccc23)cc1	.	3	59*	26	26	0	50*	61*
CCOC(=O)c1c(NC(=O)COc2ccccc2OCC)sc2c1CC(C)(C)NC2(C)C	11	4	97*	44	2	14	34	90*
CCCC(=O)NC(c1ccc(N(C)C)cc1)c1ccc2cccnc2c1O (stereo not drawn)	96*	16	80*	59*	152*	14	80*	30
SMILES	Beta cell apopt	UPR CHOP act	Mdm2-MdmX inh	T cruzi repl	CSC inhib	XBP1 UPR activ	Mdm2 MdmX conf	FLuc counter
Cn1c(N)c(C(=O)COC(=O)c2cc(-c3ccccc3)nc3ccccc23)c(=O)n(C)c1=O	27	18	66*	33	-7	19	29	60*
COc1cc(C(=O)O/N=C(\N)c2ccc([N+](=O)[O-])cc2)cc(OC)c1OC	11	-1	75*	13	-3	3	36	95*
Cc1ccc(Cn2ccc(NC(=O)c3cc(-c4cccc(Cl)c4)on3)n2)cc1	11	-3	55*	6	2	1	17	.
CN(C)c1ccc(NC(=O)CSc2nc(C3CC3)nc3ccccc23)cc1	2	4	79*	24	.	4	44*	54*
COc1ccc(C2c3ccc(O)cc3Oc3ncn(CCN4CCOCC4)c(=N)c32)cc1 (stereo not drawn)	-1	0	32	5	-3	1	.	.
Cc1cccc(/C(N)=N/OC(=O)c2ccoc2C)c1	38	2	94*	20	2	-3	47*	167*
O=C1CSC(=S)N1Cc1cccnc1	9	-1	94*	14	60	-5	80*	50*
CCOc1ccc(C(=O)OCCN(CC)CC)cc1	-15	-2	-11	-11	1	-1	.	.
C=CCC[C@H](Cc1ccc(F)cc1)C(=O)OC[C@@H](NC(=O)[C@@H](CC=C)CC(=O)N(CCO)Cc1ccccc1)C(C)(C)C	4	7	50*	.	51	2	15	.
CCN(CC)S(=O)(=O)c1ccc(C)c(NC(=S)NC2CCCCC2)c1	-1	1	12	-3	2	-2	.	.
COC(=O)c1ccccc1NC(=S)N(Cc1ccc2c(c1)OCO2)Cc1cc2cc(OC)ccc2[nH]c1=O	26	-3	15	51	9	-5	.	.
CCn1c2c(c(=N)c3c1CCC3)CCCC2	13	-1	38	-3	-10	-3	.	.
C=CCn1c(SCC(=O)Nc2sccc2C(N)=O)nc2sc(CC)cc2c1=O	7	-2	59*	3	15	1	38	74*
COc1cccc2c(SCC(=O)N/N=C/c3ccc(O)cc3O)cc(C)nc12	.	-2	54*	-16	.	-1	46*	65*
OCC1(Cc2cccc(Cl)c2)CCCN(Cc2ccc(F)c(F)c2)C1 (stereo not drawn)	-9	-1	-8	23	47	1	.	.
CC(C)Cc1cc(C(=O)N2CCC(N3CCC(C(=O)NC4CC4)CC3)CC2)n[nH]1	.	1	5	-6	-11	-2	.	.
CCC(CC)N1CCN(Cc2nc3ccc([N+](=O)[O-])cc3c(=O)n2-c2ccccc2F)CC1	-4	1	2	18	-8	-2	.	.
